From PubChem BioAssay AID623942 (The Scripps Research Institute Molecular Screening Center, 2012) come the findings set out here.

SMILES strings stand for the structures. Active and inactive are the calls of the source.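 Rule for the calls: active = IC50 at or below 50 µM; inactive = IC50 above 50 µM.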 Bounds are passed on as bounds.

In general, IC50 refers to the concentration at which inhibition is half-maximal.

RecBCD enzyme subunit RecC (Escherichia coli (strain K12)) + RecBCD enzyme subunit RecB (Escherichia coli (strain K12)), sequence (P07648 whole entry, looked up): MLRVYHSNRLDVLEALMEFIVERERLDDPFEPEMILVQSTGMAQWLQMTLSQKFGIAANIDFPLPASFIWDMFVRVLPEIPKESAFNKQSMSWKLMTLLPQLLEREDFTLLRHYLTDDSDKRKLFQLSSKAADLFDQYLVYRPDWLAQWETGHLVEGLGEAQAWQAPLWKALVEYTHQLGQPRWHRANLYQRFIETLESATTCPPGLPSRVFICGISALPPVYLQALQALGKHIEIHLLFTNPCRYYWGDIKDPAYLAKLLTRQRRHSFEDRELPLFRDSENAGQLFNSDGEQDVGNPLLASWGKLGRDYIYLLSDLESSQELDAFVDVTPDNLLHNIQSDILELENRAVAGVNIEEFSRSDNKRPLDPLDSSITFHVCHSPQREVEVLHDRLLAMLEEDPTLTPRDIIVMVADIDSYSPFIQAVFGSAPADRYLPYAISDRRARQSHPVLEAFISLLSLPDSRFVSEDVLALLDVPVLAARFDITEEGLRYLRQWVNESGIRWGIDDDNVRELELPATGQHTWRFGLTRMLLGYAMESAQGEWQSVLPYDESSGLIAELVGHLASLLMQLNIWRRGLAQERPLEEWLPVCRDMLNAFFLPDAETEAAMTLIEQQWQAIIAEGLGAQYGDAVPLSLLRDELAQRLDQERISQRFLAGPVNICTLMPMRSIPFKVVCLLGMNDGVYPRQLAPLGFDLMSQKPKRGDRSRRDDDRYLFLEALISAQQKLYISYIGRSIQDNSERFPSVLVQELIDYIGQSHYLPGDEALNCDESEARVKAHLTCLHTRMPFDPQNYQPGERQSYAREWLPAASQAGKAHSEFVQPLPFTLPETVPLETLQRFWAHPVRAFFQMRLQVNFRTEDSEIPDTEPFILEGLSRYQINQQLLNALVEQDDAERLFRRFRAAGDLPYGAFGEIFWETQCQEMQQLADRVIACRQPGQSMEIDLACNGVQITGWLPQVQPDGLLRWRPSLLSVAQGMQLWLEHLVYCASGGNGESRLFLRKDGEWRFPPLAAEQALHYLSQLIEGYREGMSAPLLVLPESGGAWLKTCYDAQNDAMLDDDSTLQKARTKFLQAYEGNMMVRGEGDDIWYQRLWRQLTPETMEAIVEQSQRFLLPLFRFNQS
RecBCD enzyme subunit RecC (Escherichia coli (strain K12)) + RecBCD enzyme subunit RecB (Escherichia coli (strain K12)), sequence (P08394 whole entry, looked up): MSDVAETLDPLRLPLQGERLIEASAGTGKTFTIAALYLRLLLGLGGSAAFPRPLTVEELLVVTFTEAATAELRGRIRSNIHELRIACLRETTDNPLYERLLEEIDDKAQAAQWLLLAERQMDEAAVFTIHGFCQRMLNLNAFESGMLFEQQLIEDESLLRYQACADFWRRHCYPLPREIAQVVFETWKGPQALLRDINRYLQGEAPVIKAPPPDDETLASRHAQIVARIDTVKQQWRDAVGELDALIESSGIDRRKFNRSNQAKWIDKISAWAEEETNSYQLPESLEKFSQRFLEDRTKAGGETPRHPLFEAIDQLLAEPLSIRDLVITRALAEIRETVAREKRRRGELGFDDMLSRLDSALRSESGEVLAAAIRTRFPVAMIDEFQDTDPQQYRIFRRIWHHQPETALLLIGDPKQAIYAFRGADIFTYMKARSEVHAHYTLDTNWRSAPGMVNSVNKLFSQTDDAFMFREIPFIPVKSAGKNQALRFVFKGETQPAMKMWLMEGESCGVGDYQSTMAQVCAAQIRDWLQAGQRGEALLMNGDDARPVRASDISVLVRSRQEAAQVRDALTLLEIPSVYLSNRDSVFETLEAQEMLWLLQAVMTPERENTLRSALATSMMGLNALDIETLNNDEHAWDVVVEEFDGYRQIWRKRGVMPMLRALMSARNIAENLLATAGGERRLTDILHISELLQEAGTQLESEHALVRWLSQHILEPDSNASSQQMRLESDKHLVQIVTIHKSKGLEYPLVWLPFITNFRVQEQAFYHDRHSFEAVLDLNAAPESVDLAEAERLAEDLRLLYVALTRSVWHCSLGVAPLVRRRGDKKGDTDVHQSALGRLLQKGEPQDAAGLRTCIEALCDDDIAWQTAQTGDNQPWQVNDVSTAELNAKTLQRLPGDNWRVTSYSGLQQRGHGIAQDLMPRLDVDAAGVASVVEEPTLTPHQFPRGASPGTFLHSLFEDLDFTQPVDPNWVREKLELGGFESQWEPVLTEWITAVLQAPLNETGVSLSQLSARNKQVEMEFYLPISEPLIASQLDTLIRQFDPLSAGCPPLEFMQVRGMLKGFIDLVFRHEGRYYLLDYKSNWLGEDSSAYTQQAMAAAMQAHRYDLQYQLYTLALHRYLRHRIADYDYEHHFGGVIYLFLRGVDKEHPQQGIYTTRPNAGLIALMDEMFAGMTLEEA

This experiment concerns the target RecBCD enzyme subunit RecC (Escherichia coli (strain K12)) + RecBCD enzyme subunit RecB (Escherichia coli (strain K12)) (UniProt P07648+P08394). As to the kind of experiment: Chi-specific cleavage inhibition potency, RecBCD – biochemical, radioactive gel readout, counter-screen for AddAB inhibitor project, dose response (AID 623942). As to conditions: purified RecBCD, Chi cutting/unwinding. The procedure, abridged: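 Assay system: purified Escherichia coli RecBCD helicase-nuclease complex; Input: 0.15 nM RecBCD; Reagent: 0.1 nM labeled Chi+F DNA plus 5 mM ATP; Dosing: dilution series from 500 µM nominal top concentration; Times: 1 min at 37 °C; Detection: gel autoradiography; Measure: IC50 from Chi-cut band reduction vs DMSO.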
In general terms: A counterscreen serves to expose hits that act by an unwanted route or on another target.
Turning to `Cc1ccc2nc(/C(C#N)=C\c3ccc([N+](=O)[O-])o3)[nH]c2c1`, the IC50 was 38 µM.
On to `CCn1cc(C(=O)O)c(=O)c2cnc(N3CCN(C(=S)Nc4cccc(C(F)(F)F)c4)CC3)nc21`, for which the IC50 is 0.6 µM.
Consider `O=C(OCC(=O)c1cccs1)c1ccc([N+](=O)[O-])o1`, for which the IC50 was > 500 µM (inactive).
Turning to `N#Cc1c(NC(=O)c2ccc([N+](=O)[O-])o2)sc2c1CCC2`, the half-inhibitory concentration (IC50) is 20 µM.
The figure for `O=C(NCc1cccnc1)c1ccc([N+](=O)[O-])o1` is > 500 µM (inactive); for `CCn1cc(C(=O)O)c(=O)c2cc(F)c(N3CCN(C(=S)Nc4ccccc4C(F)(F)F)CC3)cc21` it is 20 µM; for `O=C(Nc1ccc(N2CCOCC2)cc1)c1ccc([N+](=O)[O-])o1` it is “inactive”.
As for `CCn1cc(C(=O)O)c(=O)c2cc(F)c(N3CCN(C(=S)Nc4cccc(C(F)(F)F)c4)CC3)cc21`, the IC50 was 0.6 µM.
With `CCn1cc(C(=O)O)c(=O)c2cnc(N3CCN(C(=S)Nc4ccccc4C(F)(F)F)CC3)nc21` the figure was 10 µM; with `C=CCn1c(Sc2ncc([N+](=O)[O-])s2)n[nH]c1=O`, > 500 µM (inactive); with `CC(=O)Nc1ccc2nc(NC(=O)c3ccc([N+](=O)[O-])o3)sc2c1`, > 500 µM (inactive).
The figure for `Cc1cccnc1NC(=O)c1ccc([N+](=O)[O-])o1` is > 500 µM (inactive).
For `NC(=O)c1ccsc1NC(=O)COC(=O)c1ccc([N+](=O)[O-])o1`, the IC50 result was “inactive”.
With `O=C(Nc1ncccn1)c1ccc([N+](=O)[O-])o1` the figure was 49 µM.
With `O=C(Nc1cccc(NC(=O)c2ccccc2Cl)c1)c1ccc([N+](=O)[O-])o1` the figure was 20 µM.
